# OX1R antag-1 = OX1R (HCRTR1) antagonists, primary screen, fluorescence, CHO/OX1R cells, Fluo-8 calcium, orexin A | Orexin/Hypocretin receptor type 1 (Homo sapiens), O43613 | Fluo-8 calcium fluorescence | inhibition, % at 5 µM | hit rate 0.43% among 330,000;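 active means inhibition above its plate's threshold, mean inhibition of all tested compounds on the plate plus 3 SD, cut at about 37% in these data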
# TAAR1 antagonist = human TAAR1 antagonists, primary screen, Fluo-8 calcium fluorescence, CHO RD-HGA16 cells; antagonist; hit rate 1.5% among 360,000; AID 624466, 2012; inhibition, % at 3 µM;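 active means inhibition above a per-plate cutoff, the mean inhibition of test compounds on that plate plus 3 SD, cut at about 49% in these data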
# Target sequence (Q96RJ0 whole entry, looked up): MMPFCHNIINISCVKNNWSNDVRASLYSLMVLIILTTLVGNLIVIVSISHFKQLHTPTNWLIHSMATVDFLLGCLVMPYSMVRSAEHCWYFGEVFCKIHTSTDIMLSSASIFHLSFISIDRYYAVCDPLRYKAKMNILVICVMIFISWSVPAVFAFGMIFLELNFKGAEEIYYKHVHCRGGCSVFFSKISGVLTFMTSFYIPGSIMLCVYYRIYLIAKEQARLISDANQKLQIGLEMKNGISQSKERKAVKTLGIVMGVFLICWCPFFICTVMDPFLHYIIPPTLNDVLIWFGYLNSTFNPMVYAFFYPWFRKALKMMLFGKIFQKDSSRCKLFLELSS
#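 Assay system: RD-HGA16 CHO cells with stable hTAAR1 and Gα16 / Reagent: EC80 β-phenethylamine stimulus / Doses: 3 µM, single point / Timing: dye loading 75 min at 37 °C, then 30 min room temperature / Measured by: Fluo-8 intracellular calcium dye fluorescence, real-time kinetic reads / Controls: vehicle wells and EC80 agonist wells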
# TAAR1 ag = human TAAR1 agonists, primary screen, Fluo-8 calcium fluorescence, CHO RD-HGA16 cells; Trace amine-associated receptor 1 (Homo sapiens), Q96RJ0; vehicle wells 0%, saturating PEA agonist 100%; activation, % at 3 µM; hit rate 0.99% among 360,000; AID 624467, 2012;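 active means activation above the mean activation of all test compounds in the run plus 3 SD, cut at about 38% in these data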
#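 test system = CHO RD-HGA16 cells carrying human TAAR1 plus Gα16 | schedule = 17-24 h seeding, 75 min 37 °C dye, 30 min RT | compound dosing = 3 µM single concentration | control set = DMSO and PEA EC100 | replicates = n 1 | signal = Fluo-8 fluorescence, 5 s baseline then 140 s kinetic read | measure = percent activation vs PEA EC100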
# CHO parental Ca = ATP-evoked calcium signal inhibitors, parental CHO, primary screen, counter-screen for OX1R antagonist project, cell-based, fluorescence, Fluo-8 calcium dye; hit rate 0.63% among 330,000; AID 463079, 2010; parental CHO-K1, ATP-induced calcium, Fluo-8 fluorescence; inhibition, % at 5.6 µM;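 active means inhibition above that plate's mean sample inhibition plus 3 SD, cut at about 26% in these data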
#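 material = parental CHO cells | also added = ATP as calcium-mobilizing challenge | dosing = single point at 5.6 µM | detection = intracellular calcium via Fluo-8 no-wash fluorescent dye | read-out = % inhibition | benchmarks = low control ATP plus DMSO, high control DMSO only | repeats = one well per compound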
# GalR3 antag = GalR3 antagonists in HEK293 cells, primary screen, cell-based, fluorescence readout | hit rate 0.44% among 360,000 | HEK293 GalR3-CNG cAMP membrane potential fluorescence; galR3 body fused to GalR1 C-terminus | inhibition, % at 3 µM | Galanin receptor type 3 (Homo sapiens), O60755;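 active means inhibition above the screen-wide average plus 3 SD, cut at about 13% in these data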;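 further: forskolin and galanin both at EC90 stimulate the cells; cAMP rise reported by CNG channel membrane potential dye signal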
# Target sequence (O60755 1-299 limits assumed): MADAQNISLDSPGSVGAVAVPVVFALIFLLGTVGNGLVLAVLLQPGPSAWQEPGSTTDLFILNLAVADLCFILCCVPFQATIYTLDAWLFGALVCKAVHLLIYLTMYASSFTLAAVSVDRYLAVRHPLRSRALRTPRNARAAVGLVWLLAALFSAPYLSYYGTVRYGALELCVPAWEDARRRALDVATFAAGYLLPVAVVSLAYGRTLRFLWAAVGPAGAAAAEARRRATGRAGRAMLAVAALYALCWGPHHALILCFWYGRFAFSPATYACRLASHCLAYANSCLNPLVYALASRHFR
# OX1R antag-2 = antagonists of human orexin 1 receptor (OX1R); Orexin/Hypocretin receptor type 1 (Homo sapiens), O43613; OX1R-expressing cells, FRET antagonist read-out; inhibition, % at 6.6 µM; hit rate 1.8% among 330,000; in the data active means inhibition mostly above about 38%, no sharp cut-off; inactive means mostly below about 40%
# GalR3 antag conf = GalR3 antagonist hit confirmation, cell-based, fluorescence, triplicate | shares compounds with GalR3 antag | HEK293 GalR3 CNG cAMP biosensor, membrane potential fluorescence; galR3 fused to GalR1 carboxy tail; challenged with forskolin and galanin at EC90 | inhibition, % at 3 µM | hit rate 59% among 1,600 | AID 652245, 2013;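 active means inhibition above the primary screen's cutoff, the mean inhibition of all screened compounds plus 3 SD, cut at about 13% in these data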
# CNG parental = nonspecific cAMP agonists in parental HEK-CNG cells, counter-screen for GalR3 antagonist project, cell-based, fluorescence, high throughput; activation, % at 3 µM; shares compounds with GalR3 antag; hit rate 10% among 1,600; HEK293-CNG parental cells, cAMP membrane potential fluorescence; normalised: DMSO wells 0%, forskolin wells 100%; in the data active means activation above about 1.3%
# Hits are given with their value; n = inactive; x = no result shown. An excerpt weighted towards active compounds, which were near 4.3% of everything screened.
SMILES,OX1R antag-1,TAAR1 antagonist,TAAR1 ag,CHO parental Ca,GalR3 antag,OX1R antag-2,GalR3 antag conf,CNG parental
COc1ccc(NS(=O)(=O)c2ccc(-c3coc(C)n3)cc2)cc1OC,n,n,n,50,85,n,100,n
COc1ccc(-n2c(SCc3ccc([N+](=O)[O-])cc3)nnc2-c2ccc(C)cc2)cc1,n,n,n,n,50,n,n,n
CCN(CC)CCNC(=O)C(=O)NCC1OCCN1S(=O)(=O)c1ccc(Cl)cc1 (configuration not stated),n,n,n,n,n,n,x,x
Cc1c(C#N)c(O)[nH]c(=O)c1N=Nc1ccc(Cl)c(C(=O)O)c1,n,n,n,n,n,n,x,x
CCN(CC)c1ccc(/C=N/NC(=S)NCc2ccccc2)c(O)c1,n,n,n,n,13,n,25,n
CCOC(=O)C[N+]1(C)CCN(C(C)=O)CC1,n,n,n,n,13,n,n,n
COCCCN1C(=O)c2ccc(C(=O)OCC(=O)NCCc3ccccc3)cc2C1=O,n,n,n,n,n,n,x,x
CC(C)(C)NC(=O)COC(=O)c1snc(C(=O)NC2CCCCC2)c1N,n,n,n,n,101,n,123,n
COc1ccccc1C(=O)Nc1nnc([C@H]2C[C@H](O)[C@@H](CO)O2)s1,x,n,n,x,25,x,n,n
CCOc1ccc(CCNC(=O)CN2C(=O)c3cccnc3Oc3ccc(C)cc32)cc1OCC,n,n,n,n,n,n,x,x
COc1cc(C2Nc3ccc4ncccc4c3C3=C2C(=O)CC(C)(C)C3)cc(OC)c1O (configuration not stated),n,n,n,n,n,n,x,x
O=S1(=O)C[C@@H](N2CCN(c3ccccn3)CC2)[C@H](COCc2ccccc2)N1,x,n,n,x,n,x,x,x
CCS(=O)c1ccccc1C(=O)OCC(=O)Nc1cccc(S(=O)(=O)N2CCCCC2)c1 (configuration not stated),n,n,n,n,91.7,n,96.0,n
O=C(Nc1ccc(F)c(Cl)c1)c1cc(C2CCCN(S(=O)(=O)c3cccc4cccnc34)C2)on1 (configuration not stated),x,n,n,x,13.0,x,n,n
O=C(NNC(=S)NC(=O)c1cccc([N+](=O)[O-])c1)c1ccc(O)cc1,n,n,n,n,n,n,x,x
CC(C)c1c(O)c2c(n(-c3ccccc3)c1=O)CCCC2,n,n,n,n,x,n,n,1.9
COc1ccc(NC(=O)C(=S)N2CCCC2)cc1,n,n,n,n,16,n,n,n
CC(CCc1ccc(O)cc1)NCc1ccc(Br)cc1 (configuration not stated),n,n,n,n,31,n,58,n
CC(O)CN(CC(C)O)c1ccc2c(c1)Cc1cc([N+](=O)[O-])ccc1-2 (configuration not stated),x,79,93,x,13,x,27,1.4
COc1cc2c3c(cccc3c1)C(=O)N(CCN1CCCC1)C2=O,x,n,n,x,n,x,x,x
Cc1nc2c(OCc3cccc(Cl)c3)cccn2c1N(C)Cc1cccs1,x,n,n,x,n,x,x,x
CCN1/C(=C/c2ccc3cc(C)ccc3[n+]2CC)Sc2cc(C)ccc21,x,n,n,x,49.7,x,61.7,6.2
CCN(CC(=O)Nc1ccc(NC(C)=O)cc1)C(=O)c1ccc(N2C(=O)c3ccccc3C2=O)cc1,x,n,n,x,n,x,x,x
COc1ccc(OC2(C)CCN(Cc3ccccc3OC(F)F)C2)cc1 (configuration not stated),x,n,n,x,n,x,x,x
COc1ccc(-c2coc3c(C(=O)NCc4ccc(OC)c(OC)c4)cccc23)c(C)c1,x,56,n,x,89,x,104,n
SMILES,OX1R antag-1,TAAR1 antagonist,TAAR1 ag,CHO parental Ca,GalR3 antag,OX1R antag-2,GalR3 antag conf,CNG parental
COc1cc(OC)c2cc[nH]c2c1,n,n,n,n,18,n,n,n
Cc1onc(-c2ccccc2)c1NC(=O)OC(C)c1cccnc1 (configuration not stated),x,n,n,x,n,x,x,x
CC(=O)Oc1ccc(C(=O)O)cc1OC(C)=O,n,n,n,n,n,n,x,x
Cc1ccc(-n2nc(C)c(/C=N/n3c(C)n[nH]c3=S)c2Cl)cc1,n,n,n,n,x,n,n,n
O=C(NCc1ccccc1)C12CC3CC(CC(Br)(C3)C1)C2,n,n,n,n,n,n,x,x
CCOc1ccc(S(=O)(=O)N2CCOCC2)cc1NC(=O)CSC(=S)N1CCCC1,n,n,n,n,n,n,x,x
Cc1ccc(C(=O)N(CC(=O)NC2CCCC2)c2cccc(F)c2)s1,n,n,n,n,n,n,x,x
Cc1cc2ccccn2c1C(=O)Nc1cccc(Cl)c1,n,n,n,n,12.8,n,n,n
Cc1[nH]c2ccc(C(=O)NCCCN3CCN(C)CC3)cc2c1C,n,n,n,n,15,n,n,n
O=C(COC(=O)COc1ccccc1)Nc1cccc([N+](=O)[O-])c1,n,n,n,n,n,n,x,x
COc1ccc(Cn2cc(CN3CCc4onc(-c5ccc(Br)cc5)c4C3=O)nn2)cc1,x,n,n,x,n,x,x,x
CC(NC(=O)CSc1ccc(S(=O)(=O)N2CCOCC2)cn1)c1ccc(Cl)cc1Cl (configuration not stated),x,n,n,x,n,x,x,x
Cc1nnsc1C(=O)NC1CCCc2c1cnn2-c1ccc(F)cc1F (configuration not stated),n,n,n,n,105,n,103,n
CC(=O)N1CCc2ccc(NC(=O)c3c(-c4c(Cl)cccc4Cl)noc3C)cc21,n,n,n,n,n,n,x,x
Cc1ccc(-c2nn3c(C)nnc3c3ccccc23)cc1S(=O)(=O)NC(C)c1ccccc1 (configuration not stated),n,n,n,n,15.1,n,22.9,n
